In ChEMBL document CHEMBL4354826, “Structure-Based Discovery of SD-36 as a Potent, Selective, and Efficacious PROTAC Degrader of STAT3 Protein” (J Med Chem, 2019):
Activity calls are given as the source filed them. The rule behind the calls is not given here.

How the values were obtained:
[1] = target: Protein cereblon/Signal transducer and activator of transcription 1-alpha/beta (Homo sapiens) (UniProt P42224+Q96SW2); assay: Protac activity at CRBN/STAT1 in human MOLM16 cells assessed as degradation of STAT1 at 0.01 to 10 uM incubated for 4 hrs by Western blot analysis; assay type: cell-based
In short: (§1)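 Molm-16 cells treated 4 h with test compound at 0.01–10 μM, or control compounds at 10 μM. Lysates separated by SDS–PAGE, transferred to PVDF, blocked 1 h in 5% blocker/TBST, probed for each STAT protein, and detected by chemiluminescence.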

[2] = system: Mus musculus; assay: In vivo degradation of STAT3 in SCID mouse xenografted with MOLM-16 cells at 50 mg/kg, iv measured upto 72 hrs by Western blot analysis relative to control; assay type: functional
In short: (§2)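 SCID mice bearing subcutaneous Molm-16 tumors (3 × 10^6 cells in Matrigel; treated at ~150 mm3) given a single intravenous dose in 10% PEG400 + 90% PBS, or vehicle. Tumors harvested at time points. Lysates immunoblotted for total STAT3 and pSTAT3 Y705, compared with vehicle control.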

[3] = species: Homo sapiens; assay: Selectivity index, ratio of protac activity at CRBN/STAT5B in human MOLM16 cells to protac activity at CRBN/STAT3 in human MOLM16 cells; assay type: cell-based
In short: (§3)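 Molm-16 cells treated 4 h with compound at 0.01–10 μM, or controls at 10 μM. Western blot of lysates: SDS–PAGE, PVDF, 1 h block in 5% blocker/TBST, primary and secondary antibodies, chemiluminescent detection. STAT1, -2, -4, -5A/B and -6 levels read against STAT3 to give degradation selectivity.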

[4] = species: Homo sapiens; assay: Selectivity index, ratio of protac activity at CRBN/STAT4 in human SUDHL1 cells to protac activity at CRBN/STAT3 in human SUDHL1 cells; assay type: cell-based
In short: (§4)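 SU-DHL-1 cells treated 18 h with compound at 0.01–10 μM, or controls at 10 μM. Immunoblotting used SDS–PAGE, PVDF transfer, 1 h block in 5% blocker/TBST, primary and secondary antibodies and chemiluminescence. Levels of other STAT family members compared with STAT3 to express degradation selectivity.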

[5] = species: Homo sapiens; assay: Selectivity index, ratio of protac activity at CRBN/STAT6 in human SUDHL1 cells to protac activity at CRBN/STAT3 in human SUDHL1 cells; assay type: cell-based; in short: as §4
[6] = species: Homo sapiens; assay: Selectivity index, ratio of protac activity at CRBN/STAT6 in human MOLM16 cells to protac activity at CRBN/STAT3 in human MOLM16 cells; assay type: cell-based; in short: as §3
[7] = system: Mus musculus; assay: In vivo degradation of phosphorylated STAT3 Y705 in SCID mouse xenografted with MOLM-16 cells at 50 mg/kg, iv measured upto 72 hrs by Western blot analysis relative to control; assay type: functional; in short: as §2
[8] = target: Protein cereblon/Signal transducer and activator of transcription 5B (Homo sapiens) (UniProt P51692+Q96SW2); assay: Protac activity at CRBN/STAT5B in human MOLM16 cells assessed as degradation of STAT5B at 0.01 to 10 uM incubated for 4 hrs by Western blot analysis; assay type: cell-based; in short: as §1
[9] = target: T1, Protein cereblon/Signal transducer and activator of transcription 5A (Homo sapiens) (UniProt P42229+Q96SW2); assay: Protac activity at CRBN/STAT5A in human SUDHL1 cells assessed as degradation of STAT5A at 0.01 to 10 uM incubated for 18 hrs by Western blot analysis; assay type: cell-based
In short: (§5)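 SU-DHL-1 cells treated 18 h with test compound at 0.01–10 μM, or control compounds at 10 μM. Lysates separated by SDS–PAGE, transferred to PVDF, blocked 1 h in 5% blocker/TBST, probed for each STAT protein, and detected by chemiluminescence.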

[10] = species: Homo sapiens; assay: Selectivity index, ratio of protac activity at CRBN/STAT5B in human SUDHL1 cells to protac activity at CRBN/STAT3 in human SUDHL1 cells; assay type: cell-based; in short: as §4
[11] = target: Protein cereblon/Signal transducer and activator of transcription 2 (Homo sapiens) (UniProt Q96SW2+P52630); assay: Protac activity at CRBN/STAT2 in human SUDHL1 cells assessed as degradation of STAT2 at 0.01 to 10 uM incubated for 18 hrs by Western blot analysis; assay type: cell-based; in short: as §5
[12] = species: Homo sapiens; assay: Selectivity index, ratio of protac activity at CRBN/STAT2 in human SUDHL1 cells to protac activity at CRBN/STAT3 in human SUDHL1 cells; assay type: cell-based; in short: as §4
[13] = Antitumor activity against human MOLM16 cells xenografted in […] mouse assessed as tumor regression at 25 or 50 mg/kg, iv administered 3 times per week for 3 weeks; assay type: functional
[14] = species: Homo sapiens; assay: Selectivity index, ratio of protac activity at CRBN/STAT2 in human MOLM16 cells to protac activity at CRBN/STAT3 in human MOLM16 cells; assay type: cell-based; in short: as §3
[15] = target: Protein cereblon/Signal transducer and activator of transcription 3 (Homo sapiens, UniProt P40763+Q96SW2); assay: Protac activity at CRBN/STAT3 in human MOLM16 cells assessed as degradation of STAT3 at 0.01 to 10 uM incubated for 4 hrs by Western blot analysis; assay type: cell-based; in short: as §1
[16] = target: T1, Protein cereblon/Signal transducer and activator of transcription 5A (Homo sapiens); assay: Protac activity at CRBN/STAT5A in human MOLM16 cells assessed as degradation of STAT5A at 0.01 to 10 uM incubated for 4 hrs by Western blot analysis; assay type: cell-based; in short: as §1
[17] = target: T2, Signal transducer and activator of transcription 4 (Homo sapiens, UniProt Q14765); assay: Binding affinity to recombinant human His/SUMO-tagged STAT4 (133 to 705 residues) expressed in Escherichia coli Rosetta (DE3) incubated for 1 hr by fluorescence polarization assay
T2 sequence (Q14765 whole entry): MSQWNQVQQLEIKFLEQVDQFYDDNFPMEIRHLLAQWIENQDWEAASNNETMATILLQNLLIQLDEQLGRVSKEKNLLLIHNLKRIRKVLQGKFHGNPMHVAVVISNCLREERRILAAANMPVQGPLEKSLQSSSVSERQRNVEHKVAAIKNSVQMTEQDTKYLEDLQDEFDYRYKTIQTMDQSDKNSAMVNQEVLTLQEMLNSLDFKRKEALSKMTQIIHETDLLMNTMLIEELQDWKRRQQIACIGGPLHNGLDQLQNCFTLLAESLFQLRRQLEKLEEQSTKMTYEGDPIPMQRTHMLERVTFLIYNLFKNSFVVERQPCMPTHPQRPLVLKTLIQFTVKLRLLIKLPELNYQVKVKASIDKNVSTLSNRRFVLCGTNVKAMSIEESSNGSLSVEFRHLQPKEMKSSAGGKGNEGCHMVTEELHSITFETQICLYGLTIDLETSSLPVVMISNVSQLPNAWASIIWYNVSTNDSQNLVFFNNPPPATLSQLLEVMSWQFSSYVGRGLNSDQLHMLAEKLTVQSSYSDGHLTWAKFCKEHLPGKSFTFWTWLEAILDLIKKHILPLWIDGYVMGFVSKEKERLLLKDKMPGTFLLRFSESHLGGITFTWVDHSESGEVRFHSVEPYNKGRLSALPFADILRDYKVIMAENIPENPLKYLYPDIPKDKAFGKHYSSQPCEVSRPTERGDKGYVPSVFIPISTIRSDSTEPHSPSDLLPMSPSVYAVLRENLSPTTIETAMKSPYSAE

T1 sequence (P42229 whole entry, looked up): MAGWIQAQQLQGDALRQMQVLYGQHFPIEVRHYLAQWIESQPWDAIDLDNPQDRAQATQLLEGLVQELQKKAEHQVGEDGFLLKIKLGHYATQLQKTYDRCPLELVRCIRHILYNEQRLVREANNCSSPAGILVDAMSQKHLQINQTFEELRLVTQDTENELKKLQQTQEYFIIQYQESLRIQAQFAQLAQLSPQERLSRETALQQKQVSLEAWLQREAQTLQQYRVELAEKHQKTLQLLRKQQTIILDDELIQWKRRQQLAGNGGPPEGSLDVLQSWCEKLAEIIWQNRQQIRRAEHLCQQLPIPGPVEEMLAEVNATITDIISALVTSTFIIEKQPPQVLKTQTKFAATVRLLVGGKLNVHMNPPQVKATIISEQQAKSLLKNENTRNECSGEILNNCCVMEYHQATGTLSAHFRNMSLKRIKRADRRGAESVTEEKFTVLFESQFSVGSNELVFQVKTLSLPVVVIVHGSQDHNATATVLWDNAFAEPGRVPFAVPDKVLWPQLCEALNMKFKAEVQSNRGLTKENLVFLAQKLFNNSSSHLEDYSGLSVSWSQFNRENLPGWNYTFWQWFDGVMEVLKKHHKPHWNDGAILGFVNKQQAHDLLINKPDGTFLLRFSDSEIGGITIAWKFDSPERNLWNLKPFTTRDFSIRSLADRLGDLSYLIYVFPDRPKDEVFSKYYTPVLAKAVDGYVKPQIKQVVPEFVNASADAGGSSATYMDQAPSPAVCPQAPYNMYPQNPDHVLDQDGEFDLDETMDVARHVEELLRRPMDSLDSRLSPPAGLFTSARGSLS
T1 sequence (Q96SW2 whole entry, looked up): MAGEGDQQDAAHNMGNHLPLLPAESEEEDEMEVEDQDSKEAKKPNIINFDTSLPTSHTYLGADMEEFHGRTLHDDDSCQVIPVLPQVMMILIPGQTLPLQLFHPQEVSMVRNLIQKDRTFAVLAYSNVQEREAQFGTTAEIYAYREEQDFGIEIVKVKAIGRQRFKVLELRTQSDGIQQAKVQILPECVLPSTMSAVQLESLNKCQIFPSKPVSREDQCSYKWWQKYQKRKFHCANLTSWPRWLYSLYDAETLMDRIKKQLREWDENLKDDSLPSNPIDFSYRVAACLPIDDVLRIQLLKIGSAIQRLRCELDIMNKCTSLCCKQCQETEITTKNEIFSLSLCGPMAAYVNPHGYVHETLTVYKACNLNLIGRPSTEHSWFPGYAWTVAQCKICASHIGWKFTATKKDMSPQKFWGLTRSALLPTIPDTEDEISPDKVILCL
Chain of Protein cereblon/Signal transducer and activator of transcription 2 (Homo sapiens) (P52630 whole entry, looked up): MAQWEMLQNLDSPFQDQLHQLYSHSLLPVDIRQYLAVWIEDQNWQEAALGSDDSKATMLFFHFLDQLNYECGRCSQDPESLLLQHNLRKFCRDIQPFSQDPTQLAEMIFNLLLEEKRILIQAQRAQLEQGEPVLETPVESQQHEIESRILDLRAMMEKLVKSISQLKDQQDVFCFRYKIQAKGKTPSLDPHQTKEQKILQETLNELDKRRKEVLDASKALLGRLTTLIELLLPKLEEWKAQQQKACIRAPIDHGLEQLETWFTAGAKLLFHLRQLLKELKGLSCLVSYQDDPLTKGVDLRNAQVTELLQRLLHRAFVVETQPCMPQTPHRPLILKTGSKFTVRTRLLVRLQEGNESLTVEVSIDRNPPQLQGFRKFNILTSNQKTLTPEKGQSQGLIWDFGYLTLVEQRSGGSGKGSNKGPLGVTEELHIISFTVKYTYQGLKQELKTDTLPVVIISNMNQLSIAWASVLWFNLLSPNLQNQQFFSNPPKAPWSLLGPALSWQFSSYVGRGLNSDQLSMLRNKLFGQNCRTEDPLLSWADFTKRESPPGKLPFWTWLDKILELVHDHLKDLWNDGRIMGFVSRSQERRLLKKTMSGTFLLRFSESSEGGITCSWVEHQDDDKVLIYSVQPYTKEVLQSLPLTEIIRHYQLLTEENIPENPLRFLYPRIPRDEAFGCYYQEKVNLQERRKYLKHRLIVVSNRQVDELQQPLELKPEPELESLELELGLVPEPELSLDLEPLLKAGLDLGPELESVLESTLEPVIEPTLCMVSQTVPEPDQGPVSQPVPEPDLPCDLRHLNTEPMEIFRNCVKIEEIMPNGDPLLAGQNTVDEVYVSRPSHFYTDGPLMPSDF
Chain of Protein cereblon/Signal transducer and activator of transcription 2 (Homo sapiens) (Q96SW2 whole entry, looked up): as the sequence (Q96SW2 whole entry, looked up) above
Chain of Protein cereblon/Signal transducer and activator of transcription 5B (Homo sapiens) (P51692 whole entry, looked up): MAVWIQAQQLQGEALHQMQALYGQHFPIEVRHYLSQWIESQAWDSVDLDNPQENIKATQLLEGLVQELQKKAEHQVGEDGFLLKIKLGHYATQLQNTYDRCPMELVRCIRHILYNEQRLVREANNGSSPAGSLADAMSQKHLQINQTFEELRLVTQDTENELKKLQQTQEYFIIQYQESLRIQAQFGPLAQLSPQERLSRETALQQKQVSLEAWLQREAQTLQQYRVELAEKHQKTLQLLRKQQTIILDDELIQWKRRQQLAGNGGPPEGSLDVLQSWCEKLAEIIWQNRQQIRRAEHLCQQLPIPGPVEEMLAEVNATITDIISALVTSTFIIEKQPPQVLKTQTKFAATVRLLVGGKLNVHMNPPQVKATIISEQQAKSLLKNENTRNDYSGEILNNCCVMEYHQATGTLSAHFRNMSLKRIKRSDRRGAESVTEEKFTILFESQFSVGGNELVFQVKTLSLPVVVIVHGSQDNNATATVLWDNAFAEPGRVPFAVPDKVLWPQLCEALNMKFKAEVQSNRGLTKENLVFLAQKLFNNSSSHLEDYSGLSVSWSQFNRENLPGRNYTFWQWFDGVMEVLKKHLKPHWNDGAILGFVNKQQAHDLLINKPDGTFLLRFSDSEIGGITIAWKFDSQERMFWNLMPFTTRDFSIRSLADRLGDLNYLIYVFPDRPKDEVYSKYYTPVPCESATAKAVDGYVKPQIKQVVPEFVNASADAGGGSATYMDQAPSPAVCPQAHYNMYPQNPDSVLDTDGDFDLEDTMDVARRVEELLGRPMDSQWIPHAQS
Chain of Protein cereblon/Signal transducer and activator of transcription 5B (Homo sapiens) (Q96SW2 whole entry, looked up): as the sequence (Q96SW2 whole entry, looked up) above
Chain of Protein cereblon/Signal transducer and activator of transcription 3 (P40763 2-770 limits assumed): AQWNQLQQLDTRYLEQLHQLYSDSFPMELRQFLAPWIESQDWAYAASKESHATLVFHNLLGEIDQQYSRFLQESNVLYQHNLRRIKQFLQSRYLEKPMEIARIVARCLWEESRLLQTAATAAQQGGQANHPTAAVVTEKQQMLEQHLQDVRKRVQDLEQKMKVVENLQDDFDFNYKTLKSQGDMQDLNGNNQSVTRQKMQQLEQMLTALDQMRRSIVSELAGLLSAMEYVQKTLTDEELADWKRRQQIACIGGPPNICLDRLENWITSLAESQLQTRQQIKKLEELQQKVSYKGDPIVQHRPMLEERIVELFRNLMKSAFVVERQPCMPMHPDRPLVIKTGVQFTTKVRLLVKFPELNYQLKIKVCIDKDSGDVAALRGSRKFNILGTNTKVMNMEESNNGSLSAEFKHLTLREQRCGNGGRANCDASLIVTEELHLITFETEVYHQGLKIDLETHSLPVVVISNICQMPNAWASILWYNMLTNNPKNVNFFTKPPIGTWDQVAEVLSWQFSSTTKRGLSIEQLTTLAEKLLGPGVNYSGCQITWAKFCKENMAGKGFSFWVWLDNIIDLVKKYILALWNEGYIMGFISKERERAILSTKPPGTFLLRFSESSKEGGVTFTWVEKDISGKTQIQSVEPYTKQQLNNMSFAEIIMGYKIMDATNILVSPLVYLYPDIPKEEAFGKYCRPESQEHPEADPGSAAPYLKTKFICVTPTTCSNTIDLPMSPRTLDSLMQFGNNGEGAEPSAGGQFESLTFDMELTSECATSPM
Chain of Protein cereblon/Signal transducer and activator of transcription 3 (Q96SW2 whole entry partner): as the sequence (Q96SW2 whole entry, looked up) above

In the case of `NC(=O)CC[C@H](NC(=O)[C@@H]1CC[C@@H]2CCN(C(=O)CCCCCC#Cc3cccc4c3CN(C3CCC(=O)NC3=O)C4=O)C[C@H](NC(=O)c3cc4cc(C(F)(F)P(=O)(O)O)ccc4[nH]3)C(=O)N21)C(=O)NC(c1ccccc1)c1ccccc1` (some centres not stated), the Activity [1] is reported as “inactive”, the Activity [2] is reported as over 95% and the Ratio [3] is reported as over 100. The Ratio [4] was over 100, the Ratio [5] was over 100 and the Ratio [6] was over 100. The Activity [7] was over 90%, the Activity [8] was “inactive” and the Activity [9] was “inactive”. For the same compound, the Ratio [10] was over 100, the Activity [11] was “inactive” and the Ratio [12] was over 100. For the same compound, the Activity [13] was 100%, the Ratio [14] was over 100 and the Activity [15] was “Active”. For the same compound, the Activity [16] was “inactive” and the Kd [17] was 1000 nM.
